STAT1 blocker – STAT1 signaling inhibitors, primary screen, cell-based, HTS, luciferase reporter. AID 920, 2007. 200,000 tested, 0.35% active. NIH 3T3 STAT1-luciferase reporter, IFN-gamma, luminescence. inhibition, % at 5.5 µM;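 active = inhibition above a set limit, the mean inhibition across all tested compounds plus 3 SD, cut at about 34% in these data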;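 also: 0% = IFN-gamma with DMSO and 100% = IFN-gamma with 300 µM nifuroxazide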
HSP90 refold inh – HSP90 inhibitors, primary screen, cell lysate, luminescence. 290,000 tested, 0.91% active. inhibition, % at 5.6 µM. Rabbit reticulocyte lysate, luciferase refolding luminescence, 3 h;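 active = inhibition above the screen-wide mean plus 3 SD, computed separately per campaign, cut at about 16% in these data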;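 also: 0% = DMSO wells and 100% = 60 µM geldanamycin wells; inhibitors lower the luminescence because luciferase stays unfolded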
STAT3 act-1 – IL-6 driven STAT3 reporter potentiators, primary screen, U3A cells, luciferase, luminescence, MLSCN library; IL-6 STAT3-luciferase reporter; 100% = signal with IL-6 EC80 alone; activation (% of control), % at 5.6 µM; 190,000 tested, 0.91% active; AID 871, 2007;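 active = activation above the screen-wide mean of compound activation plus 3 SD, cut at about 130% in these data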;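 also: 0% = background luminescence of wells with medium and substrate only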
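system = STAT3-luciferase reporter U3A cells | reagent = IL-6 stimulus at 33 ng/mL final | timing = 1 h compound pre-exposure, 6 h IL-6 stimulation, 37 °C | measured by = luminescence | evaluation = % activation versus median of IL-6-stimulated wells | control set = IL-6-only wells as 100% reference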
TRAIL sens C8 – viability loss with TRAIL in NB7+C8 cells, primary screen, TRAIL sensitizer project, cell-based, ATPlite luminescence | AID 624354, 2012 | inhibition (viability loss, TRAIL sensitization), % at 10 µM | 360,000 tested, 1% active;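 active = compounds causing at least 50% loss of cell viability in the single-dose screen, relative to plate controls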
STAT3 blocker – IL-6 driven STAT3 reporter inhibitors, primary screen, U3A cells, luciferase, luminescence, MLSCN library. IL-6 STAT3-luciferase reporter; host cell line lacks STAT1. inhibition, % at 5.5 µM. 190,000 tested, 0.89% active. AID 862, 2007;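 active = inhibition above the mean inhibition across all screened compounds plus 3 SD, cut at about 44% in these data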;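 also: 0% = DMSO only wells and 100% = 100 µM nifuroxazide control wells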
PPC-1+TRAIL kill – compounds killing PPC-1 cancer cells with TRAIL present, primary screen, TRAIL potentiator project, ATPLite luminescence, uHTS. PPC-1 cells + TRAIL, ATPLite viability luminescence. cell killing (% activity), % at 4 µM or 5 µM. 220,000 tested, 0.41% active. AID 1443, 2008;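 active = cell killing above 50% in the first pass at 4 µM, then a duplicate retest at 5 µM averaging 50% or more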;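 also: plate controls were cells with TRAIL plus DMSO for no effect and medium-only wells lacking cells for full effect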
STAT3 act-2 – STAT3 reporter potentiators, retest of hits, confirmation, U3A cells, luciferase, luminescence. shares compounds with STAT3 act-1. IL-6 potentiation; U3A cells lack STAT1; 100 means same as IL-6 alone. potentiation (% of control), % at 5.7 µM. 1,200 tested, 64% active;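 active = percent activation of the STAT3 luciferase reporter above a set limit taken from the earlier primary screen, cut at about 130% in these data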;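 also: 0% = background signal of medium plus substrate and 100% = median of IL-6 with DMSO wells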
NFkB act 2 – NF-kB reporter activators in human cells, counter-screen for STAT3 activator project; shares compounds with STAT3 act-1; NF-kappaB reporter activation; activation (% of control), % at 5.7 µM; 1,200 tested, 11% active; AID 1309, 2008; in the data active = activation above about 120%;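 also: reporter induced by TNF-alpha stimulation; 100% = median of stimulated DMSO wells and 0% = no signal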
STAT1 act – STAT1 reporter activators, IFN-gamma induced, counter-screen for STAT3 activator project, cell-based, NIH 3T3, luciferase luminescence; shares compounds with STAT3 act-1; activation (% of control), % at 5.7 µM; 1,200 tested, 13% active; NIH 3T3 STAT1-luciferase reporter; AID 1318, 2008;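 active = activation above the solvent-only control well mean plus 3 SD, set per screening run, cut at about 120% in these data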;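 also: 100% = IFN-gamma with DMSO median signal so 100% means no change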
Numbers without * were called inactive; . = no result shown. The list is not random: actives were taken first. Their share in the collection is about 2.3%.

SMILES	STAT1 blocker	HSP90 refold inh	STAT3 act-1	TRAIL sens C8	STAT3 blocker	PPC-1+TRAIL kill	STAT3 act-2	NFkB act 2	STAT1 act
S=C(Nc1cccnc1)Nc1cccc2cnccc12	8	9	104	-5	0	38	.	.	.
COc1cc2c(cc1NC(=O)c1ccncc1)oc1ccccc12	-18	-6	155*	5	-60	-16	137*	105	120
Nc1nnc(Cc2c[nH]c3ccccc23)s1	11	1	143*	-7	-41	-8	154*	113	102
Cc1nc2c([nH]c3ccccc32)c(=O)n1N	8	-8	128	-6	-24	6	.	.	.
Cc1ccc(C(=O)N/C(=C\c2cccc([N+](=O)[O-])c2)C(=O)NCc2ccncc2)cc1	-2	-1	96	-9	7	6	.	.	.
CCc1nnc(N/N=C/c2cc(Br)c(O)cc2O)n1N	.	7	.	-4	.	.	.	.	.
CCN(CC)CCCC(C)Nc1nccc2c(Cl)cccc12 (centres undefined)	.	.	.	12	.	.	.	.	.
CC(=O)NCCC(=O)N1CCc2c([nH]c3ccccc23)C1c1cccc(C)c1 (centres undefined)	-6	-1	147*	0	-50	10	144*	106	114
COC(=O)N1CCCCC1c1cc(C(=O)Nc2ccc3c(c2)OCO3)no1 (centres undefined)	.	.	.	-1	.	.	.	.	.
O=C(O)c1[nH]c2ccccc2c1NS(=O)(=O)Cc1ccccc1	-1	-2	155*	-14	-57	19	165*	103	94
CC1CCc2c(sc(NC(=O)c3nc4ncccn4n3)c2C#N)C1 (centres undefined)	.	13	.	2	.	8	.	.	.
COc1ccc(C(CC(=O)O)NS(=O)(=O)c2ccc(C)cc2)cc1OC (centres undefined)	-2	2	96	-5	14	-9	.	.	.
CCOC(=O)Cc1nnc(NC(=O)C(CC)Sc2nnc3c4ccccc4n(C)c3n2)s1 (centres undefined)	12	5	137*	1	-39	-6	158*	102	98
O=C(Nc1ccc2c(c1)oc1ccccc12)C1CC1	-19	-4	143*	7	-45	11	142*	131*	134*
COC(=O)CNC(=O)COC(=O)/C=C/c1ccccc1[N+](=O)[O-]	22	1	144*	0	-35	14	140*	103	76
Cc1cc(C)c(S(=O)(=O)/N=C2/C=C(SCC(=O)O)C(=O)c3ccccc32)cc1C	6	8	139*	3	-37	35	135*	97	96
S=C(Nc1ccc(Cl)cc1)Nc1cccc2cnccc12	9	6	147*	10	-49	16	144*	97	100
CC[n+]1c(C)n(C)c2cc(S(=O)(=O)N(C)C)ccc21	5	1	101	0	2	17	.	.	.
CCOC(=O)c1cnn(-c2ncnc3sc(C)c(C)c23)c1N	6	-2	149*	12	-57	28	143*	101	104
Cn1c(-[n+]2c(-c3ccccc3)cc(-c3ccccc3)cc2-c2ccccc2)nc2c([N+](=O)[O-])cccc21	11	6	151*	6	-53	10	147*	104	98
COc1ccc(C)cc1S(=O)(=O)N(C)CC(=O)NC1CCCCCC1	-7	-6	136*	-5	-38	-7	99	109	97
CC(=O)Nc1sc(N/N=C\c2ccccc2)nc1-c1cccs1	-4	1	140*	1	-48	3	177*	107	114
CCN1CCN(c2ccc(S(=O)(=O)N3CCCCC3)cc2NC(=O)c2ccccc2)CC1	.	.	.	21	.	.	.	.	.
O=[N+]([O-])c1cccc(C(=Nc2ccc(Cl)cc2)NO)c1	5	2	148*	-13	-47	19	139*	98	99
CC(=O)C1=CCC(c2ccccc2)N(S(=O)(=O)c2cccc(C)c2)C1 (centres undefined)	.	.	.	-10	.	.	.	.	.
SMILES	STAT1 blocker	HSP90 refold inh	STAT3 act-1	TRAIL sens C8	STAT3 blocker	PPC-1+TRAIL kill	STAT3 act-2	NFkB act 2	STAT1 act
Cn1c(C(=O)Nc2ccccc2)cc2sccc21	-14	-2	163*	2	-79	18	144*	123*	134*
Cc1ccc(C)c(OCC(=O)O/N=C(\N)c2ccccn2)c1	-39	-2	112	4	-11	12	.	.	.
CCC1=NN=C(c2ccc(F)cc2)C(c2c[nH]c3ccccc23)N1O (centres undefined)	-1	-3	163*	1	-71	8	159*	104	112
Cc1csc(SC(C)C(=O)NCC2CCCCC2)n1 (centres undefined)	12	4	108	2	-10	-4	.	.	.
CC1CCCC(NC(=O)CSc2nnc(-c3cccnc3)o2)C1C (centres undefined)	.	.	.	1	.	.	.	.	.
O=C(CCl)Nc1ccc(N=Nc2ccccc2)cc1	-27	2	89	27	15	28	.	.	.
CC(Oc1ccccc1)C(=O)N=C1SC2CS(=O)(=O)CC2N1Cc1ccc(F)cc1 (centres undefined)	.	-1	.	-11	.	.	.	.	.
COc1cc(NC(=O)c2cc(C3CC3)on2)c(OC)cc1Cl	1	-2	159*	2	-60	22	150*	103	98
O=C1Cc2ccccc2C(=O)N1CCc1ccccc1	1	-5	155*	-28	-55	10	136*	102	97
COc1ccc(S(=O)(=O)N2CCN(Cc3ccccc3[N+](=O)[O-])CC2)cc1	.	.	.	8	.	.	.	.	.
NC(=O)c1ccc(-n2nnnc2SCC(=O)Nc2ccc(N3CCOCC3)c(Cl)c2)cc1	-9	4	87	-4	20	22	.	.	.
CC(C)OC(=O)c1cccnc1SCc1cc(=O)n2ccccc2n1	3	-2	144*	10	-48	-4	127	105	104
CSc1nc2[nH]c(=O)[nH]c2c(=O)[nH]1	.	.	.	0	.	.	.	.	.
